As a reminder, the IC50 is the concentration at which inhibition is half-maximal.

The structures appear in SMILES notation. Values after ≈ are worked out from the molar mass of the structure shown.

The target in test [1] is T1, Caspase-3 (Homo sapiens, UniProt P42574).
T1 sequence (P42574 whole entry): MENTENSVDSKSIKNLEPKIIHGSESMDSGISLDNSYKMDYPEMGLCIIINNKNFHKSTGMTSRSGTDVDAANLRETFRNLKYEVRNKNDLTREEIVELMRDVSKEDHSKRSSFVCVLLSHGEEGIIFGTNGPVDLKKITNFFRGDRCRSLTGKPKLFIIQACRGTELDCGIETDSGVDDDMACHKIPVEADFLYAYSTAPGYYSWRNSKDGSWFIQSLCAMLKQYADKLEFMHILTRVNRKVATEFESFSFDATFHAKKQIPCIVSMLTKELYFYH
Nature of the test: Inhibition of peptidase activity of CPP32.

The subject of test [2] is A549. Nature of the test: Cytotoxicity against human A549 cells. It is filed as functional, cell-based.
Test [3] has as its system P388. Nature of the test: Cytotoxicity against mouse P388 cells. It is filed as functional, cell-based.
Test [4] in a line: Inhibition of bovine phosphatase activity of calcineurin by microtitre method. Also noted: species or system Bos taurus. Put shortly:
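Bovine calcineurin assayed together with bovine calmodulin, using p-nitrophenyl phosphate as the phosphatase substrate.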

On to `CC(=O)OCC(OC(C)=O)c1c[nH]c2c1C(=N)C(Cl)=C(N)C2=O` (configuration not stated) [SECOBATZELLINE A DIACETATE], for which the IC50 in test [1] was 2.35 µM; in test [2], 0.12 µg/mL; in test [3], 0.01 µg/mL.

Consider `N=C1C(Cl)=C(N)C(=O)c2[nH]cc(C(O)CO)c21` (configuration not stated) [SECOBATZELLINE A], for which the IC50 was 0.55 µg/mL (≈ 2.15 µM) in test [4], 0.04 µg/mL (≈ 0.156 µM) in test [2] and 0.06 µg/mL (≈ 0.235 µM) in test [3].

On to `CC(=O)OCC(OC(C)=O)c1c[nH]c2c1C(=O)C(Cl)=C(N)C2=O` (configuration not stated) [SECOBATZELLINE B DIACETATE], for which the IC50 in test [1] was 25.8 µM; in test [2], 4.68 µg/mL; in test [3] it was 3.83 µg/mL.

`NC1=C(Cl)C(=O)c2c(C(O)CO)c[nH]c2C1=O` (configuration not stated) [SECOBATZELLINE B]: the results for the IC50 in test [4], in test [2] and in test [3] were 2.21 µg/mL (≈ 8.61 µM), 2.86 µg/mL (≈ 11.1 µM) and 1.22 µg/mL (≈ 4.75 µM), respectively.

Values taken from ChEMBL document CHEMBL1144101, “Secobatzellines A and B, two new enzyme inhibitors from a deep-water Caribbean sponge of the genus Batzella” (J Nat Prod, 1999).
